Consider nine compounds from the M2OR odorant receptor database.

Conditions in all cases: stereoisomer not certain
Experiment [1] concerns the target T1, OR9A4 (Homo sapiens) (UniProt Q8NGU2).
T1 sequence (whole entry): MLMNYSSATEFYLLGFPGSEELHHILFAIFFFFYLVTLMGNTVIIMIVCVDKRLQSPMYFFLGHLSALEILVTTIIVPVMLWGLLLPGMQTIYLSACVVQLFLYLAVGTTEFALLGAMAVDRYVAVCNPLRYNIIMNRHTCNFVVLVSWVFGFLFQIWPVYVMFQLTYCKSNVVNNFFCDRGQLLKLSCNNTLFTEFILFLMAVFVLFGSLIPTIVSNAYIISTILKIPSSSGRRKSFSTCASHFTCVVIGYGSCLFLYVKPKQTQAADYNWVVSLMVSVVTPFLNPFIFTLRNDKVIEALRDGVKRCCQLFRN
The method, boiled down:
(§1)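 Each entry records the cell line, G-protein, co-transfected protein and tags used. Methods varied with the source, often transient luciferase assays in mammalian cell lines. A receptor–molecule pair is called responsive (active) if the original authors judged its signal statistically different from baseline and non-responsive (inactive) otherwise.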

Experiment [2] deals with T2, OR9G1 (Homo sapiens) (UniProt Q8NH87).
T2 sequence (whole entry): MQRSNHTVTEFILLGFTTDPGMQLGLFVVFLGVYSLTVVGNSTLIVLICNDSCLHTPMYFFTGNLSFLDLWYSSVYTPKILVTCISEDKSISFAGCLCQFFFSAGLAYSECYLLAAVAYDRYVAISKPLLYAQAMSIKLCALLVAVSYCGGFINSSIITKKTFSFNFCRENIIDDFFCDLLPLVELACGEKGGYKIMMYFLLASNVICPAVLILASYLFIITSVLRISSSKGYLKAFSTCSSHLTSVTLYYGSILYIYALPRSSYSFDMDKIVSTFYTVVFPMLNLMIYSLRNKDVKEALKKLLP
In outline:
as §1

Experiment [3] has as its target T3, OR9G4 (Homo sapiens) (UniProt Q8NGQ1).
T3 sequence (whole entry): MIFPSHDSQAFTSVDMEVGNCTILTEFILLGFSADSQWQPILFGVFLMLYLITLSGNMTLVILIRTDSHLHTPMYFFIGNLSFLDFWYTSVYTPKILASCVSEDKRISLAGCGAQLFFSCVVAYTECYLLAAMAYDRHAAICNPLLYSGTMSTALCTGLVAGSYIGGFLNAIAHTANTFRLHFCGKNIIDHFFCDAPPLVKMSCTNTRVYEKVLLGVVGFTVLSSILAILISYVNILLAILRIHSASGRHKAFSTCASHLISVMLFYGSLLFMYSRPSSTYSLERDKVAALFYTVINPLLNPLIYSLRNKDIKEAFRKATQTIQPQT
In outline: as §1

Experiment [4] concerns the target T4, OR9G9 (Homo sapiens) (UniProt P0C7N8).
T4 sequence (whole entry): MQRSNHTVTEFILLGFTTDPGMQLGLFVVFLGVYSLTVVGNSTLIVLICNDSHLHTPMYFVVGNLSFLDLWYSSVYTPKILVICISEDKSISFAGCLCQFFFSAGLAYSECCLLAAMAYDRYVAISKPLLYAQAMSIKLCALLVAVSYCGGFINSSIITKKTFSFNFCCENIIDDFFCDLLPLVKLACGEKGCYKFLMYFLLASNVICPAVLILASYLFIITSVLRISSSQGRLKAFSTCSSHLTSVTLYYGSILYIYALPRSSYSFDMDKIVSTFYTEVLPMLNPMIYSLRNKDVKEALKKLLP
The method, boiled down:
as §1

For experiment [5], the target named is T5, OR9I1 (Homo sapiens) (UniProt Q8NGQ6).
T5 sequence (whole entry): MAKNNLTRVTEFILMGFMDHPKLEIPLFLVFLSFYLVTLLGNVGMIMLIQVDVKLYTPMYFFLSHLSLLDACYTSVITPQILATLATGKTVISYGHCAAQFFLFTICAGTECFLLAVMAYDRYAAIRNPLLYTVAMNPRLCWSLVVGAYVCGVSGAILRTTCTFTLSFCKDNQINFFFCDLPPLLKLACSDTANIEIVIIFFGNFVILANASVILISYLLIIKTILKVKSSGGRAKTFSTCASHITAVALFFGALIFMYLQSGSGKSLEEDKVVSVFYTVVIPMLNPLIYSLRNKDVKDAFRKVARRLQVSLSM
In outline:
as §1

Experiment [6] deals with T6, OR9K2 (Homo sapiens) (UniProt Q8NGE7).
T6 sequence (whole entry): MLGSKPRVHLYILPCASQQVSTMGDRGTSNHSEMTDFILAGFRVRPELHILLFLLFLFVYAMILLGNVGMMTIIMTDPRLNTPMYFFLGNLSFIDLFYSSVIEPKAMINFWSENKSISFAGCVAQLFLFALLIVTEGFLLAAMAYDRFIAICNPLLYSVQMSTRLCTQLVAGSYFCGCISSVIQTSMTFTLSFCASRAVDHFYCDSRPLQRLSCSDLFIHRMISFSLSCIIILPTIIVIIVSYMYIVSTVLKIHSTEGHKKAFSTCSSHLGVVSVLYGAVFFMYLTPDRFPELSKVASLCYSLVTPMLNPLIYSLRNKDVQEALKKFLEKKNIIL
In outline: as §1

The target of experiment [7] is T7, OR9Q1 (Homo sapiens) (UniProt Q8NGQ5).
T7 sequence (whole entry): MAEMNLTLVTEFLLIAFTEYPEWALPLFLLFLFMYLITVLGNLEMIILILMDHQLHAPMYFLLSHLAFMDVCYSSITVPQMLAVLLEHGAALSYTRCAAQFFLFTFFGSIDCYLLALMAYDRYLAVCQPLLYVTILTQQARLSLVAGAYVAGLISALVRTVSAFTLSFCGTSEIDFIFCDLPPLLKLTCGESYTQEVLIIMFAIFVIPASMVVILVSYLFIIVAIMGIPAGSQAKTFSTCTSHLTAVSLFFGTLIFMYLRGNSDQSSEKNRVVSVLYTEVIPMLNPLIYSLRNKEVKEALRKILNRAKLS
In outline: as §1

Experiment [8] concerns the target T8, OR9Q2 (Homo sapiens) (UniProt Q8NGE9).
T8 sequence (whole entry): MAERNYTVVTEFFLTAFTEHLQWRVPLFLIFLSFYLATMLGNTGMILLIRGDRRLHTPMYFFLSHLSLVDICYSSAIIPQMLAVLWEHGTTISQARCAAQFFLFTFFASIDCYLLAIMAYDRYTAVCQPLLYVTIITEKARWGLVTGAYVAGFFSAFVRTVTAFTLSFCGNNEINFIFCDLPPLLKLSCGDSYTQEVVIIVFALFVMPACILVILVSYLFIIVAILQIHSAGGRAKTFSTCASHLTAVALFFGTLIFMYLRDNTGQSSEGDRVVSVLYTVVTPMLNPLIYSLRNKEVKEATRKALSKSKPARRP
The method, boiled down:
as §1

Experiment [9] deals with T9, OR9G4 H6Y N206D V222A.
T9 sequence (whole entry): T3 sequence (whole entry) with H6Y, N206D, V222A
The method, boiled down: as §1

Experiment [10] has as its system T10, OR9G4 N206D V222A.
T10 sequence (whole entry): T3 sequence (whole entry) with N206D, V222A
The method, boiled down: as §1

For experiment [11], the system named is T11, OR9G9.
T11 sequence (whole entry): T4 sequence (whole entry) with C193G
In outline: as §1

The subject of experiment [12] is T12, OR9K2 R207H.
T12 sequence (whole entry): T6 sequence (whole entry) with R207H
The method, boiled down:
as §1

Experiment [13] relates to T13, OR9Q1 A83T.
T13 sequence (whole entry): T7 sequence (whole entry) with A83T
In outline: as §1

The test system of experiment [14] is T14, OR9Q2 C179R.
T14 sequence (whole entry): T8 sequence (whole entry) with C179R
In outline:
as §1

Experiment [15] addresses T15, Or10j5 (Mus musculus) (UniProt Q62007).
T15 sequence (whole entry): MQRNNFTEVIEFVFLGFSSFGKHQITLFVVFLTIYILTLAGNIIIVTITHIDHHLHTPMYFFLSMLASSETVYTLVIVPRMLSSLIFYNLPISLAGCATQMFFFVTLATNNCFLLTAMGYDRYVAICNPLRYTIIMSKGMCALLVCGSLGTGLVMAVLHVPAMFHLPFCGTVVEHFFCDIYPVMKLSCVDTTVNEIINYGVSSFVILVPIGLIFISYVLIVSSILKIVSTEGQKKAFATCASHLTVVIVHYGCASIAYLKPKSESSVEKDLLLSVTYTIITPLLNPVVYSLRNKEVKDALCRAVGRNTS
The method, boiled down: as §1

Experiment [16] concerns the target T16, Or1m1 (Mus musculus) (UniProt Q8VFM9).
T16 sequence (whole entry): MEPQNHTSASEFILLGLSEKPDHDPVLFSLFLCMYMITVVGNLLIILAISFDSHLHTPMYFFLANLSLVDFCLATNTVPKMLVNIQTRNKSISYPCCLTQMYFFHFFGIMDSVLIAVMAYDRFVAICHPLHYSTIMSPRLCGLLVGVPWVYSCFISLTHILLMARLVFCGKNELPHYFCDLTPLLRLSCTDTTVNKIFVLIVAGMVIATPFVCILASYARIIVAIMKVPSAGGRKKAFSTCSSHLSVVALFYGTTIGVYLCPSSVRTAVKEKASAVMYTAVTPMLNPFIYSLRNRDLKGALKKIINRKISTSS
The method, boiled down: as §1

For experiment [17], the target named is T17, Or5ar1 (Mus musculus) (UniProt Q8VGS3).
T17 sequence (whole entry): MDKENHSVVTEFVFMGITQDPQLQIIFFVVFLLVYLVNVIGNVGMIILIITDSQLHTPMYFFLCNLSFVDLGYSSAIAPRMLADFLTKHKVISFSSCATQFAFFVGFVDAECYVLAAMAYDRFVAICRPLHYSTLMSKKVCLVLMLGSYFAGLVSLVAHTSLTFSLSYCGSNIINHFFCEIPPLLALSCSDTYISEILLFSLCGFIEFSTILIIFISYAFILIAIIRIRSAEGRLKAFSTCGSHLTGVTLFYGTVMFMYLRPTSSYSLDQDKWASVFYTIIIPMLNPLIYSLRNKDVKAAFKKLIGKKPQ
The method, boiled down: as §1

Experiment [18] has as its target T18, Or5an6 (Mus musculus) (UniProt Q8VFV4).
T18 sequence (whole entry): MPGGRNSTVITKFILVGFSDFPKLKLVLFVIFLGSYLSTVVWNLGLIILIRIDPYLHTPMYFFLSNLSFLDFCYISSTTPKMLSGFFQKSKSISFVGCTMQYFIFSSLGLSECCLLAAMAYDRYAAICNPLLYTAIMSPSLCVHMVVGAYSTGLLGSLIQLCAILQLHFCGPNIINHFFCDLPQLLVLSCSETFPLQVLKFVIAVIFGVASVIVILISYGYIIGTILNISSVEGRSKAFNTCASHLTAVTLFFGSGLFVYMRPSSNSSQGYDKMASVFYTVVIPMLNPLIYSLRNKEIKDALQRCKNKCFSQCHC
In outline: as §1

Experiment [19] concerns the target T19, Or2c1 (Mus musculus) (UniProt P23275).
T19 sequence (whole entry): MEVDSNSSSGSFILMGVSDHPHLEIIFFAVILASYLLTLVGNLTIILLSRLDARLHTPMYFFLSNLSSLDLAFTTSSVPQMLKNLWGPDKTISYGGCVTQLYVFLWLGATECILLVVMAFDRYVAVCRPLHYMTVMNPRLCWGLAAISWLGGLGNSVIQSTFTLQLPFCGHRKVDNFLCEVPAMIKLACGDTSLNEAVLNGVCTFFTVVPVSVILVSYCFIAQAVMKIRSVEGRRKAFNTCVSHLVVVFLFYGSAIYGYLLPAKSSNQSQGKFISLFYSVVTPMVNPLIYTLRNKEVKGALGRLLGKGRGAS
The method, boiled down: as §1

Positions count from the first letter of the chain named.

Regarding `CC(CO)CS` (stereo not given), the “odorant receptor agonist call” value in experiment [1], in experiment [2], in experiment [3], in experiment [4], in [5] and in experiment [6] was “inactive” in each case. The “odorant receptor agonist call” value in [7] and in experiment [8] was “inactive” throughout.

Take `CCC1OC(=O)C(O)=C1C` (stereo not given): the “odorant receptor agonist call” value in [1], in experiment [2], in experiment [3], in experiment [9], in [10] and in [11] was “inactive” in each case. The “odorant receptor agonist call” value in experiment [5], in experiment [6], in experiment [12], in [7], in [13] and in experiment [8] was “inactive” each time. Also, in experiment [14], the “odorant receptor agonist call” value was “inactive”.

Take `CCCCCCCCCCCC(=O)O`: the “odorant receptor agonist call” value in experiment [15] is “inactive”.

As to `CCCCCC(=O)C(C)C(C)=O` (stereo not given), the “odorant receptor agonist call” value in [1], in experiment [2], in experiment [3], in [4], in experiment [5] and in experiment [6] was “inactive” throughout. The “odorant receptor agonist call” value in experiment [7] and in [8] was “inactive” each time.

`CCCCCCCCCCC(=O)O`: in [15], the “odorant receptor agonist call” value was “inactive”.

Regarding `CCCCC=O`, the “odorant receptor agonist call” value in [15], in [16] and in experiment [17] was “inactive” in each case.

Take `CC1CCCCCCCCCCCCC(=O)C1` (stereo not given): the “odorant receptor agonist call” value in experiment [1], in experiment [2], in experiment [3], in experiment [4], in [5] and in [6] was “inactive” each time. Further, the “odorant receptor agonist call” value in experiment [7] and in [8] was “inactive” each time. Further, in experiment [18], the “odorant receptor agonist call” value was “active”.

As for `CCCCC(=O)O`, the “odorant receptor agonist call” value in experiment [15], in experiment [16], in experiment [19] and in [17] was “inactive” throughout.

As to `O=C([O-])CCCCCCC(=O)[O-].[H+].[H+]`, the “odorant receptor agonist call” value in [15], in experiment [16] and in experiment [17] was “inactive” each time.
